pIC50: −log10 of the molar value.
Assays:
[1] = biological target: T1, cAMP and cAMP-inhibited cGMP 3',5'-cyclic phosphodiesterase 10A (Homo sapiens, UniProt Q9Y233); test: Inhibition of Ca2+/calmodulin-induced recombinant human full length N-terminal GST-tagged PDE10A1 expressed in baculovirus infected Sf9 cells using cAMP as substrate pretreated for 10 mins followed by substrate addition and measured after 40 mins by kinase-Glo luminescence assay; details: for pIC50: read-out: IC50
[2] = biological target: Dual specificity calcium/calmodulin-dependent 3',5'-cyclic nucleotide phosphodiesterase 1C (Homo sapiens, UniProt Q14123); test: Inhibition of Ca2+/calmodulin-induced full-length recombinant human N-terminal GST-tagged PDE1C expressed in baculovirus infected Sf9 insect cells using cAMP as substrate pretreated for 10 mins followed by substrate addition and measured after 30 mins by kinase-Glo luminescence assay
In short: (§1)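 Selectivity screen run as a PDE-Glo enzymatic-activity luminescence assay, with IC50 values determined against each counter-screen PDE isoform.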

[3] = biological target: High affinity cGMP-specific 3',5'-cyclic phosphodiesterase 9A (Homo sapiens, UniProt O76083); test: Inhibition of Ca2+/calmodulin-induced recombinant human full length N-terminal GST-tagged PDE9A2 expressed in baculovirus infected Sf9 cells using cGMP as substrate pretreated for 10 mins followed by substrate addition and measured after 60 mins by kinase-Glo luminescence assay; in short: as §1
[4] = biological target: T1, cAMP and cAMP-inhibited cGMP 3',5'-cyclic phosphodiesterase 10A; test: Inhibition of PDE10 (unknown origin)
[5] = Intrinsic clearance in rat liver microsomes; type: ADME, microsome
[6] = Intrinsic clearance in rat liver microsomes in presence of NADP/G6P/G6P dehydrogenase/MgCl2 by LC/MS analysis; type: ADME, microsome; details: read-out: CLH
In short: (§2)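 Phase-1 liver microsomal stability assay for the named species, with intrinsic clearance reported in µl x min^-1 x mg^-1.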

[7] = Intrinsic clearance in human liver microsomes in presence of NADP/G6P/G6P dehydrogenase/MgCl2 by LC/MS analysis; type: ADME, microsome; details: read-out: CLH; in short: as §2

Chain of High affinity cGMP-specific 3',5'-cyclic phosphodiesterase 9A (O76083 whole entry): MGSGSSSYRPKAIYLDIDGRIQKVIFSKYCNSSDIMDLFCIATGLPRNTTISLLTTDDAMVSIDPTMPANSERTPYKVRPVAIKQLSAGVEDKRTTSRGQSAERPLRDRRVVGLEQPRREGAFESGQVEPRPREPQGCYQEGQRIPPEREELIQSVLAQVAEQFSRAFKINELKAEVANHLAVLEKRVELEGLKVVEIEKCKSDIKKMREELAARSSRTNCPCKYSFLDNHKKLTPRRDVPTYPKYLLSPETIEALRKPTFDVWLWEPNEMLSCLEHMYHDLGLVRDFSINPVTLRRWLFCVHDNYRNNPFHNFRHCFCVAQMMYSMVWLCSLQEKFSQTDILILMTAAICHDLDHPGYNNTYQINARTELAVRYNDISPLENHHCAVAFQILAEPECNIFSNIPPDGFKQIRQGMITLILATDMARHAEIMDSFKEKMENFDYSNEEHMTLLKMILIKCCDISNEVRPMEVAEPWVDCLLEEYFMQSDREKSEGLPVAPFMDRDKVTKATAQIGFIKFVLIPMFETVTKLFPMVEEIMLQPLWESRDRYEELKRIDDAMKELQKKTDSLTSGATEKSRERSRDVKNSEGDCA
Chain of Dual specificity calcium/calmodulin-dependent 3',5'-cyclic nucleotide phosphodiesterase 1C (Q14123 whole entry, canonical isoform): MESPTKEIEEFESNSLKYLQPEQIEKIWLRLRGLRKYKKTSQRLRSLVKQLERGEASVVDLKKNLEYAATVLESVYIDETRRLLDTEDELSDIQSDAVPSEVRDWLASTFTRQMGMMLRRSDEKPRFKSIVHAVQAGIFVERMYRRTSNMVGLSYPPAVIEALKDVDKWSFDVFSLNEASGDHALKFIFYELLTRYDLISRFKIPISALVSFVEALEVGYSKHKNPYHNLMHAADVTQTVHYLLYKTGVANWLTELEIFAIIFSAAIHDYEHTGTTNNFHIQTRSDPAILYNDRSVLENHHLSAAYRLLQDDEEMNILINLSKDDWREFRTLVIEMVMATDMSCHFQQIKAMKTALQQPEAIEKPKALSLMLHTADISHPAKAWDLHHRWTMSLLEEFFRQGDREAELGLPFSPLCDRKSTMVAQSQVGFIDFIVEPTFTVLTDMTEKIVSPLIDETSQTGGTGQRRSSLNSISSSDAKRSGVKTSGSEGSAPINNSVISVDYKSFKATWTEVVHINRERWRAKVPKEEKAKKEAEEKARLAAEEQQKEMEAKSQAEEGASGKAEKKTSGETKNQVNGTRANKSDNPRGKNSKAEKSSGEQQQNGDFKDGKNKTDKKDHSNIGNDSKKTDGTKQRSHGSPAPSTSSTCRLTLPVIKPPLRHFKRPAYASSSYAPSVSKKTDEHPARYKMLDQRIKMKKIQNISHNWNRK
T1 sequence (Q9Y233 whole entry): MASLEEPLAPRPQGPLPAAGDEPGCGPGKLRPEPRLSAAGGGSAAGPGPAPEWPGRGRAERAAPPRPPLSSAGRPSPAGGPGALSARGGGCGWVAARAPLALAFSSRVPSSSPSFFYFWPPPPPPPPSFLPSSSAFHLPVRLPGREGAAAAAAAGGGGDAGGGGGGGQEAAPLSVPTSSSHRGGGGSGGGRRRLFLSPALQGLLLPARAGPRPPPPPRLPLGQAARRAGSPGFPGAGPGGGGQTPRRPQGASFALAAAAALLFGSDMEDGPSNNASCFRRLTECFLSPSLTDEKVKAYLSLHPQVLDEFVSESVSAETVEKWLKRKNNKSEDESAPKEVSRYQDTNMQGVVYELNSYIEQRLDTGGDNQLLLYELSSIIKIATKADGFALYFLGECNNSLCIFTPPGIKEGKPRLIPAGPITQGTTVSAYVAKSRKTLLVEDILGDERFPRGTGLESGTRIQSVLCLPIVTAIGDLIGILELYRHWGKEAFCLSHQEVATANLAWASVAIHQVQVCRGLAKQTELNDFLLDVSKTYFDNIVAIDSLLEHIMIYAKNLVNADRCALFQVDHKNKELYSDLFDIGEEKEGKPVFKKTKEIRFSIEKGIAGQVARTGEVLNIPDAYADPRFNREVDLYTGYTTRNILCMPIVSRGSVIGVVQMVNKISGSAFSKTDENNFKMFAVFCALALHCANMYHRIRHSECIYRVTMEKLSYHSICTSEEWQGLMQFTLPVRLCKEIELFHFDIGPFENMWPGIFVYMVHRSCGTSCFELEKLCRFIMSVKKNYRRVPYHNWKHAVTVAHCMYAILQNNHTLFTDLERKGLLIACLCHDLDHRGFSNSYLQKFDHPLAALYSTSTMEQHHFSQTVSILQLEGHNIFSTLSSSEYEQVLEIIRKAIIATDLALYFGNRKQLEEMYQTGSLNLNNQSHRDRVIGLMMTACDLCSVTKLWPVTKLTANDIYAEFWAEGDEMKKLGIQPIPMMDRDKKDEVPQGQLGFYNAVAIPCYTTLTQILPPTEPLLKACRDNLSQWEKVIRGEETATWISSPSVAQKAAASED

Row | SMILES | pIC50 [1] | pIC50 [2] | pIC50 [3] | further results
1 | COc1ccc(OC)c(-c2cn3ccc(-c4nc5c(C)ncc(C)n5n4)nc3n2)c1 | < 6.55 |  |  | 
2 | Cc1ncc(C)n2nc(-c3ccc4nc(Cc5ccccc5)[nH]c4c3)nc12 | < 6.00 |  |  | 
3 | Cc1cc(C)n2nc(-c3ccc4nc(-c5ccccc5)[nH]c4c3)nc2n1 |  | < 5.00 | < 5.00 | 
4 | Cc1cc(C)n2nc(CCc3nc(-c4ccccc4)cn3C)nc2n1 |  |  |  | pIC50 [4]: 7.17; CLH [5]: 13 µL/min/mg
5 | Cc1nc(-c2ccn3cc(-c4ccccc4)nc3n2)nc2ccccc12 | 6.79 |  |  | 
6 | Cc1csc(-c2nc3ccc(-c4nc5c(C)ncc(C)n5n4)cc3[nH]2)n1 | 6.93 | < 5.00 | < 5.00 | 
7 | Cc1ncc(C)n2nc(-c3ccc4nc(-c5cncs5)[nH]c4c3)nc12 | 6.87 | < 5.00 | < 5.00 | 
8 | Cc1cc(C)n2nc(-c3ccc4nc(-c5ccccc5)n(C)c4c3)nc2n1 |  |  |  | IC50 ([1]; sf9): Not Active
9 | Cc1ncc(C)n2nc(-c3ccn4cc(-c5ccc(F)cc5)nc4n3)nc12 | 7.12 | < 5.00 | < 5.00 | microsomal CLint [6]: 3.1 µL/min/mg
10 | Cc1cc(C)n2nc(-c3ccc4cc(-c5ccccc5)nn4c3)nc2n1 | 6.11 |  |  | 
11 | Cc1cc(C)n2nc(-c3ccn4nc(-c5ncccn5)nc4c3)nc2n1 | < 5.30 |  |  | 
12 | Cc1cc(C)n2nc(-c3ccn4cc(-c5ccccc5)nc4n3)nc2n1 |  | < 5.00 | < 5.00 | 
13 | Cc1ncc(C)n2nc(-c3ccc4nc(-c5nccn5C)[nH]c4c3)nc12 | 6.55 |  |  | 
14 | Cc1ncc(C)n2nc(-c3ccc4nc(-c5cccnc5)[nH]c4c3)nc12 | 6.78 | < 5.00 | < 5.00 | 
15 | Cc1ncc(C)n2nc(-c3ccc4nc(-c5ncccc5F)[nH]c4c3)nc12 | 7.16 | < 5.00 | < 5.00 | microsomal CLint [6]: 1.8 µL/min/mg
16 | Cc1ncc(C)n2nc(-c3ccc4nc(-c5ccco5)[nH]c4c3)nc12 | 7.17 | < 5.00 | < 5.00 | microsomal CLint [6]: 26.3 µL/min/mg
17 | Cc1cc(C)n2nc(-c3ccn4nc(-c5ccccc5)nc4c3)nc2n1 | 6.42 |  |  | 
18 | Cc1nc(-c2ccn3nc(-c4ccccc4)nc3c2)nc2ccccc12 | 6.05 |  |  | 
19 | COc1ccccc1-c1cn2ccc(-c3nc4c(C)ncc(C)n4n3)nc2n1 | 7.28 | < 5.00 | < 5.00 | microsomal CLint [6]: 9.1 µL/min/mg
20 | Cc1ncc(C)n2nc(-c3ccc4[nH]c(-c5cocn5)nc4c3)nc12 | < 6.52 |  |  | 
21 | Cc1ncc(C)n2nc(-c3ccc4nc(-c5cscn5)[nH]c4c3)nc12 | 6.57 |  |  | 
22 | Cc1ncc(C)n2nc(-c3ccn4cc(-c5ccccc5Br)nc4n3)nc12 | 6.84 | < 5.00 | < 5.00 | microsomal CLint [6]: 1.8 µL/min/mg
23 | Cc1ncc(C)n2nc(-c3ccc4[nH]c(-c5ccccc5)nc4c3)nc12 |  | < 5.00 | < 5.00 | microsomal CLint [7]: 34.4 µL/min/mg; microsomal CLint [6]: 27.4 µL/min/mg
24 | Cc1ncc(C)n2nc(-c3ccn4cc(-c5ccc(Br)cc5)nc4n3)nc12 | < 6.00 |  |  | microsomal CLint [6]: 15 µL/min/mg
25 | Cc1ncc(C)n2nc(-c3ccn4cc(-c5cccc(Cl)c5)nc4n3)nc12 | 6.97 | < 5.00 | < 5.00 | microsomal CLint [6]: 18.9 µL/min/mg
26 | Cc1ncc(C)n2nc(-c3ccc4nc(-c5ccccc5OC(F)(F)F)[nH]c4c3)nc12 | 6.55 |  |  | 

Row | SMILES | pIC50 [1] | pIC50 [2] | pIC50 [3] | further results
27 | Cc1ncc(C)n2nc(-c3ccc4nc(-c5ccc(F)cc5)[nH]c4c3)nc12 |  | < 5.00 | < 5.00 | 
28 | Cc1cc(C)n2c(Br)c(CSc3nc4ccccc4[nH]3)nc2n1 |  |  |  | pIC50 [4]: 6.68; CLH [5]: 3.6 µL/min/mg
29 | Cc1ncc(C)n2nc(-c3ccc4nc(-c5ccccc5C(F)(F)F)[nH]c4c3)nc12 | < 6.00 |  |  | 
30 | Cc1ncc(C)n2nc(-c3ccc4[nH]c(-c5ccccc5F)nc4c3)nc12 |  | < 5.00 | < 5.00 | 
31 | Cc1ncc(C)n2nc(-c3ccc4nc(-c5cnc6ccccc6n5)[nH]c4c3)nc12 | < 6.00 |  |  | 
32 | COc1ccccc1-c1nc2ccc(-c3nc4c(C)ncc(C)n4n3)cc2[nH]1 |  | < 5.00 | < 5.00 | 
33 | COc1cccnc1-c1nc2ccc(-c3nc4c(C)ncc(C)n4n3)cc2[nH]1 | 7.40 | < 5.00 | < 5.00 | microsomal CLint [7]: 0.7 µL/min/mg; microsomal CLint [6]: 5.4 µL/min/mg
34 | Cc1cnc(-c2nc3ccc(-c4nc5c(C)ncc(C)n5n4)cc3[nH]2)s1 | 6.70 | < 5.00 | < 5.00 | 
35 | Cc1ccccc1-c1nc2ccc(-c3nc4c(C)ncc(C)n4n3)cc2[nH]1 | 6.62 |  |  | 
36 | Cc1ncc(C)n2nc(-c3ccn4nc(-c5ccccc5)nc4c3)nc12 | 6.57 |  |  | 
37 | Cc1ncc(C)n2nc(-c3ccc4nc(-c5cccc(Br)c5)[nH]c4c3)nc12 | 6.84 | < 5.00 | < 5.00 | 
38 | COc1ccnc(-c2nc3ccc(-c4nc5c(C)ncc(C)n5n4)cc3[nH]2)c1 | < 6.55 |  |  | 
39 | Cc1ncc(C)n2nc(-c3ccc4nc(-c5ccc(Cl)s5)[nH]c4c3)nc12 | 6.79 | < 5.00 | < 5.00 | 
40 | Cc1ncc(C)n2nc(-c3ccc4cc(-c5ccccc5)nn4c3)nc12 | 6.24 |  |  | 
41 | Cc1cc(C)n2nc(-c3ccn4cc(-c5nccs5)nc4n3)nc2n1 | 6.34 |  |  | 
42 | Cc1ncc(C)n2nc(-c3ccc4nc(-c5cnccn5)[nH]c4c3)nc12 | < 6.00 |  |  | 
43 | Cc1ncc(C)n2nc(-c3ccc4[nH]c(-c5ccccn5)nc4c3)nc12 |  | < 5.00 | < 5.00 | microsomal CLint [6]: 11.1 µL/min/mg
44 | Cc1cc(C)n2nc(-c3ccn4cc(-c5ccccn5)nc4n3)nc2n1 | 6.55 |  |  | 
45 | Cc1ncc(C)n2nc(-c3ccc4nc(-c5nccs5)[nH]c4c3)nc12 |  | < 5.00 | < 5.00 | 
46 | Cc1ncc(C)n2nc(-c3ccc4nc(-c5cccs5)[nH]c4c3)nc12 | 7.55 | < 5.00 | < 5.00 | 
47 | Cc1ncc(C)n2nc(-c3ccn4cc(-c5ccc(F)cc5Cl)nc4n3)nc12 | < 6.00 |  |  | microsomal CLint [6]: 11.5 µL/min/mg
48 | Cc1ncc(C)n2nc(-c3ccn4cc(-c5ccccn5)nc4n3)nc12 | 6.94 | < 5.00 | < 5.00 | 
49 | Cc1ncc(C)n2nc(-c3ccn4cc(-c5nccs5)nc4n3)nc12 | 6.87 | < 5.00 | < 5.00 | 
50 | Cc1ncc(C)n2nc(-c3ccc4nc(-c5ccccc5C#N)[nH]c4c3)nc12 | 6.42 |  |  | 
51 | Cc1nc(-c2ccc3nc(-c4ccccc4)[nH]c3c2)nc2ccccc12 | 6.50 |  |  | microsomal CLint [6]: > 450 µL/min/mg

Reference: ChEMBL document CHEMBL4152287, “Synthesis and characterization of novel classes of PDE10A inhibitors - 1H-1,3-benzodiazoles and imidazo[1,2-a]pyrimidines” (Eur J Med Chem, 2018)
